# Measured values from different studies.
# Lines come from different studies, so protocols differ.
# SIRT2: NAD-dependent protein deacetylase sirtuin-2 (SIRT2, Homo sapiens, UniProt Q8IXJ6)
# AMY2: Pancreatic alpha-amylase (AMY2, Sus scrofa, UniProt P00690)
# HSD11B2: 11-beta-hydroxysteroid dehydrogenase type 2 (HSD11B2, Homo sapiens, UniProt P80365)
# CHRM2: Muscarinic acetylcholine receptor M2 (CHRM2, Homo sapiens, UniProt P08172)
Structure (SMILES),target,assay,setting,inhibition [%]
CCOCCOCCNC(=S)NCCCC[C@H](NS(C)(=O)=O)C(=O)N[C@H](C)C(=O)N[C@@H](CCCNC(=N)N)C(N)=O,SIRT2,"enzyme activity, inhibitor",100 µM,16
CCN(c1cc(C#CCN2CCOCC2)cc(C(=O)NCc2c(C)cc(C)[nH]c2=O)c1C)[C@H]1CC[C@H](N(C)CCOC)CC1,"N-lysine methyltransferase SMYD2 (SMYD2, Homo sapiens, UniProt Q9NRG4)","enzyme activity, inhibitor",1 µM,8
COc1cc(C=Cc2cc(-c3ccc(N(C)C)cc3)nc(O)n2)ccc1O,AMY2,"enzyme activity, inhibitor, absorbance",1.25 µg/mL,50.3
O=C(NC1CCC1)[C@H](Cc1c[nH]c2ccccc12)NC(=O)[C@H](CCCCNC(=S)NCc1cc(O)no1)NS(=O)(=O)c1cccc(F)c1,SIRT2,"enzyme activity, inhibitor",30 µM,13
COc1cc(C=Cc2cc(-c3ccccc3)nc(O)n2)ccc1O,AMY2,"enzyme activity, inhibitor, absorbance",2.5 µg/mL,66.3
CCCCNC(=S)NCCCC[C@H](NS(=O)(=O)c1cccc(F)c1)C(=O)N[C@@H](Cc1c[nH]c2ccccc12)C(=O)NC1CCC1,SIRT2,"enzyme activity, inhibitor",1 µM,32
CCCCc1oc2ccccc2c1C(=O)c1cc(I)c(OCCN(CC)CC)c(I)c1,HSD11B2,"enzyme activity, inhibitor","20 µM, lysate",< 40
CC(=S)NCCCC[C@H](NC(=O)OCc1ccccc1)C(=O)N[C@@H](Cc1c[nH]c2ccccc12)C(=O)N[C@@H](CC(N)=O)C(N)=O,SIRT2,"enzyme activity, inhibitor",1 µM,26
CC/C(=N\NC(=O)NCc1cccc(O)c1)c1ccc(O)c(C)c1O,"Fibroblast growth factor receptor 3 (FGFR3, Homo sapiens, UniProt P22607, V555M)","enzyme activity, inhibitor",0.1 µM,0.7
CCCN(O)N=Nc1ccc(S(=O)(=O)Nc2cc(C)on2)cc1,AMY2,"enzyme activity, inhibitor",120 µg/mL,31.6
CCOCCOCCOCCNC(=S)NCCCC[C@H](NS(C)(=O)=O)C(=O)N[C@H](C)C(=O)N[C@@H](CCCNC(=N)N)C(N)=O,SIRT2,"enzyme activity, inhibitor",100 µM,13
Oc1cccc(Nc2nc(-c3ccc(F)cc3F)cs2)c1,CHRM2,cell-free assay,10 µM,-43.3
Cc1cc(NS(=O)(=O)c2ccc(N=NN(O)c3ccccc3)cc2)no1,AMY2,"enzyme activity, inhibitor",180 µg/mL,52.6
CN1CC(Oc2cnc(C#N)cc2-c2ccn3nc(NC(=O)C4CC4)cc3c2)C1,"Receptor-interacting serine/threonine-protein kinase 1 (RIPK1, Homo sapiens, UniProt Q13546)","enzyme activity, inhibitor",1 µM,-4
Cn1c(CNC(=S)NCCCC[C@H](NS(=O)(=O)c2cccc(F)c2)C(=O)N[C@@H](Cc2c[nH]c3ccccc23)C(=O)NC2CCC2)n[nH]c1=S,SIRT2,"enzyme activity, inhibitor",30 µM,43
Cc1ccc(N(O)N=Nc2ccc(S(=O)(=O)Nc3onc(C)c3C)cc2)cc1,AMY2,"enzyme activity, inhibitor",60 µg/mL,21.1
CCCC(=S)NCCCC[C@H](NS(C)(=O)=O)C(=O)N[C@H](C)C(=O)N[C@@H](CCCNC(=N)N)C(N)=O,SIRT2,"enzyme activity, inhibitor",10 µM,31
C[C@H]1O[C@H](O[C@H]2[C@H](O)[C@@H](O)[C@@H](O[C@H]3[C@H](O)[C@@H](O)C(O)O[C@@H]3CO)O[C@@H]2CO)[C@H](O)[C@@H](O)[C@@H]1N[C@H]1C=C(CO)[C@@H](O)[C@H](O)[C@H]1O (stereo partly drawn),AMY2,"enzyme activity, inhibitor",30 µg/mL,32.1
C=C(CC)C(=O)c1ccc(OCC(=O)O)c(Cl)c1Cl,HSD11B2,"enzyme activity, inhibitor","20 µM, lysate",< 40
O=C(c1ccc(F)cc1)N(Cc1ccccc1)C1CCCCC1,CHRM2,cell-free assay,10 µM,16
COc1cc(C=CC(=O)CC(c2ccc(N(C)C)cc2)n2ccnc2)ccc1O (stereo not drawn),AMY2,"enzyme activity, inhibitor, absorbance",1.25 µg/mL,58.2
CC(=S)NCCCC[C@H](NC(=O)OCc1ccccc1)C(=O)N[C@@H](Cc1c[nH]c2ccccc12)C(=O)N[C@@H](CCC(=O)O)C(N)=O,SIRT2,"enzyme activity, inhibitor",10 µM,39
CN(O)N=Nc1ccc(S(=O)(=O)Nc2nccs2)cc1,AMY2,"enzyme activity, inhibitor",300 µg/mL,78.9
COc1cc(C=CC(=O)CC(c2ccc([N+](=O)[O-])cc2)n2ccnc2)ccc1O (stereo not drawn),AMY2,"enzyme activity, inhibitor, absorbance",10 µg/mL,87.6
Cc1cccc(N(O)N=Nc2ccc(S(=O)(=O)Nc3onc(C)c3C)cc2)c1,AMY2,"enzyme activity, inhibitor",180 µg/mL,36.8
CC(C)c1c(C(=O)Nc2ccccc2)c(-c2ccccc2)c(-c2ccc(F)cc2)n1CC[C@@H](O)C[C@@H](O)CC(=O)O,HSD11B2,"enzyme activity, inhibitor","20 µM, lysate",< 40
Cc1ccc(N(O)N=Nc2ccc(S(=O)(=O)Nc3cc(C)on3)cc2)cc1,AMY2,"enzyme activity, inhibitor",300 µg/mL,78.9
O=C(O)CN1CCN(CC(=O)O)CCN(CC(=O)O)CC1,"Hydroxyacylglutathione hydrolase, mitochondrial (Homo sapiens, UniProt Q16775)",cell-free assay,500 µM,5.98
COc1cc(NC(C)=O)c(Cl)cc1C(=O)Nc1nccs1,"Amine oxidase [flavin-containing] A (Maoa, Rattus norvegicus, UniProt P21396)",cell-free assay,10 µM,14.4
CCN(O)N=Nc1ccc(S(=O)(=O)Nc2nccs2)cc1,AMY2,"enzyme activity, inhibitor",300 µg/mL,63.2
